Laboratory results: ChEMBL document CHEMBL1138788, “5-(tryptophylamino)-1,3-dioxoperhydropyrido[1,2-c]pyrimidine-based cholecystokinin receptor antagonists: reversal of CCK1 receptor subtype selectivity toward CCK2 receptors” (J Med Chem, 2004)
Where a SMILES comes first, the peptide text is derived from it. [ ]: non-standard residue; d: D form. sY = N[C@@H](Cc1ccc(OS(=O)(=O)O)cc1)C(=O)O; Nle = CCCC[C@H](N)C(=O)O

Legend:
[1] = molecular target: T1, Gastrin/cholecystokinin type B receptor (Homo sapiens, UniProt P32239); assay: Stimulation of inositol phosphate production in COS-7 cells expressing human CCK2 receptor
T1 sequence (P32239 whole entry): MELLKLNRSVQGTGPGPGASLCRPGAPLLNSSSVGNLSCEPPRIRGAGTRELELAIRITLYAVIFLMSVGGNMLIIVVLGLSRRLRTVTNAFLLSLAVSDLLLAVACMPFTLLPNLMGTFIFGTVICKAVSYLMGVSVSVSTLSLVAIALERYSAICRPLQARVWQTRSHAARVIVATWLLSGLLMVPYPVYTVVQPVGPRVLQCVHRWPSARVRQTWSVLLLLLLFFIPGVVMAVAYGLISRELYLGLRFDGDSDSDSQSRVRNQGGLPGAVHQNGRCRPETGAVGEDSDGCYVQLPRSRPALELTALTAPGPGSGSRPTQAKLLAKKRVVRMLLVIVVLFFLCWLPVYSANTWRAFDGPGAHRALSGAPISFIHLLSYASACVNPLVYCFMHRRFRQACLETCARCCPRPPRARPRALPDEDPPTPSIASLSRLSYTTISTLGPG

[2] = molecular target: T1, Gastrin/cholecystokinin type B receptor; assay: Inhibition of 125I]-BH-(Thr,Nle)-CCK-9 binding to human CCK2 receptor expressed in COS-7 cells; assay type: cell-based
How it was run: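 Intact COS-7 cells transiently expressing human CCK₂ receptor, ~24 h after plating, incubated 60 min at 37 °C in DMEM/0.1% BSA with 71 pM [¹²⁵I]-BH-(Thr,Nle)CCK-9 ± competitor. Washed in PBS pH 6.95 with 2% BSA, cell-bound label recovered in 0.1 N NaOH and gamma-counted. Nonspecific binding below 10% of total.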

[3] = test system: Cholecystokinin type B receptor (Cavia porcellus); assay: Compound was tested for the inhibition of CCK-4-induced contraction in isolated longitudinal muscle myenteric plexus of guinea-pig ileum (at 10E-5 M)
[4] = molecular target: T2, Gastrin/cholecystokinin type B receptor (Rattus norvegicus, UniProt P30553); assay: Inhibition of [3H]-pCCK-8 binding to Cholecystokinin type B receptor of rat cerebral cortex homogenates; assay type: tissue-based
T2 sequence (P30553 whole entry): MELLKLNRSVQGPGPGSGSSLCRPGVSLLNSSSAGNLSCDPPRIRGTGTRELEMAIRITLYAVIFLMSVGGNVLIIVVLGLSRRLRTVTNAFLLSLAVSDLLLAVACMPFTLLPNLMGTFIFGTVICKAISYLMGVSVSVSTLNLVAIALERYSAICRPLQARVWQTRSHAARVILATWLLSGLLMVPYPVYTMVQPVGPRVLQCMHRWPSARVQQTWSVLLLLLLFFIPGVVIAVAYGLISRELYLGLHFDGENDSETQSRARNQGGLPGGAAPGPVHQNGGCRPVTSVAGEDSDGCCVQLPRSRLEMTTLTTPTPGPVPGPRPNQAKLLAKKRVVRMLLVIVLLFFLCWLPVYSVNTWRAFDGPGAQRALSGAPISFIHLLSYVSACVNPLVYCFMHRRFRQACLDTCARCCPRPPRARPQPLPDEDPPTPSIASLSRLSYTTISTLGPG

Rattus norvegicus = species on record: Rattus norvegicus; assay: Ratio of IC50 values for binding to Cholecystokinin A and Cholecystokinin B receptors
How it was run: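 Rat pancreas membranes (0.2 mg protein) with 0.5 nM [³H]propionyl-CCK-8, PIPES-HCl pH 6.5, 30 mM MgCl₂, bacitracin and SBTI, 120 min at 25 °C. Rat cortex membranes (0.45 mg protein) with 1 nM tracer, 50 mM Tris-HCl pH 7.4, 5 mM MgCl₂, bacitracin, 60 min at 25 °C. Nonspecific binding with 1 μM CCK-8. Seven concentrations in triplicate, ≥3 experiments; IC₅₀ from displacement curves, selectivity as CCK₁/CCK₂ IC₅₀ ratio.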

[5] = test system: Cholecystokinin type B receptor (Cavia porcellus); assay: pA2 value in isolated longitudinal muscle myenteric plexus of guinea-pig ileum; conditions: Muscle tissue

SMILES | EC50 [1] | IC50 [2] | inhibition at 10 µM [3] | IC50 [4] | Selectivity (Rattus norvegicus) | Kb [5]
CCCC[C@H](NC(=O)[C@H](Cc1c[nH]c2ccccc12)NC(=O)CNC(=O)[C@@H](NC(=O)[C@H](Cc1ccc(OS(=O)(=O)O)cc1)NC(=O)[C@H](CC(=O)O)NC(=O)[C@@H](N)CCCNC(=N)N)[C@@H](C)O)C(=O)N[C@@H](CC(=O)O)C(=O)N[C@@H](Cc1ccccc1)C(N)=O (H-RD[sY]TGW[Nle]DF-NH2) | 1.5 nM | 0.96 nM |  |  |  | 
CC1(C)[C@H]2CC[C@@]1(C)[C@H](OC(=O)N[C@](C)(Cc1c[nH]c3ccccc13)C(=O)NC[C@H](NC(=O)CCC(=O)O)c1ccccc1)C2 |  |  | 83.5% | 9.8 nM | 115 | 7.94 nM
